PubChem BioAssay
Results filed as inconclusive are left out.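 Rule for the calls, unless noted: active = viability increase at or above a cutoff of the median across tested compounds plus 3 SD (cut at about 8.5% in these data, passing the limit was not always enough); inconclusive = some gains above the cutoff, reason not given; inactive = the rest.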

Columns and labels:
[1] = OD615 S. cerevisiae growth inhibition, permissive medium, pilot counter-assay, permissive growth control for S. cerevisiae lifespan shortening project (AID 705;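 active = growth inhibition above 25% in both replicates, a cutoff set 3 SD above the mean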); settings: OD615, 24 h, at 10 µM, hits give high values
Method in brief: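 Test system: Saccharomyces cerevisiae strain carrying genetically modified DeaD replicative-lifespan system; buffer or medium: SC raffinose/galactose permissive medium; dosing: one dose 10 µM, DMSO 0.25% final; times: 24 h exposure, 30 °C; measured by: OD at 615 nm; read-out basis: growth inhibition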

[2] = Restrictive medium S. cerevisiae growth inhibition, OD615, pilot screen of yeast lifespan reduction project, restrictive growth control (AID 706;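 active = growth inhibition above a set limit, 3 SD over mean compound inhibition, in both replicates, cut at about 43% in these data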;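 note: modified DeaD lifespan yeast strain shifted to restrictive glucose medium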); settings: OD615, 48 h, at 10 µM, hits give high values
Method in brief: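 material = engineered S. cerevisiae DeaD strain | buffer or medium = glucose-based CSMM-D restrictive medium | dosing = one concentration, 10 µM final, 0.25% DMSO | schedule = 4 h pre-growth plus 48 h compound exposure, 30 °C | detection = OD615 absorbance reading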

[3] = viability gain of MRP-1-high H69AR cells under doxorubicin, pilot screen, MRP-1 activator project, CellTiter-Glo, duplicate (AID 807); settings: H69AR viability with doxorubicin, CellTiter-Glo luminescence; at 10 µM; hits give high values;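 note: compound pretreatment 18-22 h then 72 h combined with doxorubicin; 0% = doxorubicin alone and 100% = vehicle without doxorubicin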
[4] = growth suppression of beta-catenin knockout HCT116, pilot screen, human colon tumor cells (AID 823;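 active = cell viability at or below a set limit in both duplicate runs, the limit being the all-compound median minus 4 SD, cut at about 23% in these data, passing the limit was not always enough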;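 note: 0% = wells killed by 20 µM Hyamine and 100% = untreated DMSO cell wells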); settings: CellTiter-Glo, 60 h, at 10 µM, hits give low values
[5] = growth suppression of PTEN-deleted HCT116, pilot screen, cell-based, HCT116 clonal line, CellTiter-Glo (AID 824;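 active = viability at or below 27.92% in each of two runs, the all-compound median minus 4 SD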;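 note: 0% = 20 µM Hyamine control and 100% = vehicle cell control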); settings: 60 h, at 10 µM, hits give low values
[6] = RAM signaling pathway blockade in yeast – S. cerevisiae, Pdr1DBD-CYC8 efflux-inhibited sensitized strain, primary screen (AID 1298;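 active = RAM network inhibition above 8.4% in each of two replicates, 3 SD over the compound average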;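 note: 0% = DMSO untreated cells without growth and 100% = 10 µM 1-NA-PP1 full growth; higher means more yeast growth rescued from 5-FOA killing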); settings: S. cerevisiae cbk1-as DSE1-URA3 strain, 5-FOA growth OD615, 2 d; at 50 µM; hits give high values

CC(=O)c1cccc(NC(=O)CCS(=O)(=O)c2cccc3nonc23)c1
inactive: growth inhibition [1] -9.88% | growth inhibition [2] -7.91% | viability increase [3] -3.46% | viability [4] 93.5% | viability [5] 93.2% | RAM network inhibition [6] 3.02%

Cn1c(=O)[nH]c(=O)c2c1nc(Sc1ccccc1)n2CCc1ccccc1
inactive: growth inhibition [1] -4.23% | growth inhibition [2] -5.96% | viability increase [3] -5.18% | viability [4] 91.6% | viability [5] 69.2% | RAM network inhibition [6] 7.53%

O=C(CCc1nc2ccccc2[nH]1)Nc1ccc2c(c1)OCCO2
inactive: growth inhibition [1] -17.1% | growth inhibition [2] -18.4% | viability increase [3] -2.36% | viability [4] 94.2% | viability [5] 94.8% | RAM network inhibition [6] 0.89%

CCn1c(=O)c2cc(C(=O)NCc3cccs3)sc2c2ccccc21
inactive: growth inhibition [1] -11.3% | growth inhibition [2] -8.09% | viability increase [3] -5.17% | viability [4] 102% | viability [5] 95.9% | RAM network inhibition [6] 4.3%

CCSC1=C(C#N)C(c2cccc(O)c2)CC(=O)N1 (configuration not stated)
inactive: growth inhibition [1] -2.26% | growth inhibition [2] -11% | viability increase [3] -1.66% | viability [4] 98.2% | viability [5] 97.1% | RAM network inhibition [6] 3.85%

O=C1CCC(C(=O)NC2(C(=O)NC3CCCCC3)CCCCC2)N1 (configuration not stated)
inactive: growth inhibition [1] -0.36% | growth inhibition [2] -2.28% | viability increase [3] 0.85% | viability [4] 99.6% | viability [5] 104% | RAM network inhibition [6] 1%

O=C(Cn1c(=O)oc2cc(S(=O)(=O)N3CCCC3)ccc21)NC1CCCc2ccccc21 (configuration not stated)
inactive: growth inhibition [1] -5.83% | growth inhibition [2] -9.71% | viability increase [3] -0.88% | viability [4] 97% | viability [5] 79.4% | RAM network inhibition [6] 10.3%

CN1C(=O)c2cccc(NC(=O)CCc3ccccc3)c2C1=O
inactive: growth inhibition [1] -6.67% | growth inhibition [2] 1.67% | viability increase [3] 0.13% | viability [4] 99% | viability [5] 93% | RAM network inhibition [6] 1.84%

Cn1c(Cn2c(=O)sc3ccccc32)nnc1SCc1ccccc1
inactive: growth inhibition [1] -3.71% | growth inhibition [2] -6.89% | viability increase [3] 0.76% | viability [4] 72.9% | viability [5] 71.2% | RAM network inhibition [6] 4.4%

Cc1cc(Nc2cccc(Cl)c2)n2ncnc2n1
inactive: growth inhibition [1] -2.62% | growth inhibition [2] 7.42% | viability increase [3] -2.08% | viability [4] 95.9% | viability [5] 98.7% | RAM network inhibition [6] 1.67%

Cn1c(Cn2c(=O)sc3ccccc32)nnc1SCC(=O)Nc1ccccc1
inactive: growth inhibition [1] -7.53% | growth inhibition [2] -2.15% | viability increase [3] -1.41% | viability [4] 99.5% | viability [5] 98.1% | RAM network inhibition [6] 13%

Clc1cc(Br)ccc1OCCOCCN1CCOCC1
inactive: growth inhibition [1] -3.75% | growth inhibition [2] 2.38% | viability increase [3] 0.57% | viability [4] 93.5% | viability [5] 91.7% | RAM network inhibition [6] 0.08%

COc1ccc(-c2cn3c(C)c(C(=O)N4CCN(c5ccc(F)cc5)CC4)sc3n2)cc1
inactive: growth inhibition [1] -0.17% | growth inhibition [2] -2.07% | viability increase [3] 0.81% | viability [4] 101% | viability [5] 103% | RAM network inhibition [6] 5.28%

Cc1cc2cc(CNC(=O)C3CCCC3)ccc2n1C
inactive: growth inhibition [1] -3.94% | growth inhibition [2] -10.2% | viability increase [3] 0.45% | viability [4] 103% | viability [5] 91% | RAM network inhibition [6] 2.97%

COc1ccc(C(=O)n2nc(C)cc2C)cc1Br
inactive: growth inhibition [1] -8.38% | growth inhibition [2] -1.95% | viability increase [3] -0.08% | viability [4] 101% | viability [5] 99.3% | RAM network inhibition [6] -0.42%

CCOC(=O)CNc1nc(C(C)(C)C)nc2c1nnn2Cc1ccccc1Cl
inactive: growth inhibition [1] 1.73% | growth inhibition [2] -3.68% | viability increase [3] -1.19% | viability [4] 78% | viability [5] 76.2% | RAM network inhibition [6] 9.74%

CCOC(=O)c1c(NC(=O)c2ccc(Br)o2)sc(C)c1CC
inactive: growth inhibition [1] 1.51% | growth inhibition [2] -8.3% | viability increase [3] -0.6% | viability [4] 73.8% | viability [5] 70.3% | RAM network inhibition [6] 9.97%

Cc1cc(C)cc(NC(=O)CSc2nnc(Cn3c(=O)sc4ccccc43)n2C)c1
inactive: growth inhibition [1] -6.84% | growth inhibition [2] -21.8% | viability increase [3] -2.93% | viability [4] 98.2% | viability [5] 94.9% | RAM network inhibition [6] 1.37%

O=C(CSc1nc2ccccc2o1)NCc1ccc2c(c1)OCO2
inactive: growth inhibition [1] -8.6% | growth inhibition [2] -2.3% | viability increase [3] 4.28% | viability [4] 94.8% | viability [5] 83.9% | RAM network inhibition [6] 2.68%

Cc1ccc(C)c2[nH]c(=O)c(CCNC(=O)c3cc4ccccc4o3)cc12
inactive: growth inhibition [1] -2.5% | growth inhibition [2] -11.6% | viability increase [3] 1.81% | viability [4] 95.4% | viability [5] 91.2% | RAM network inhibition [6] 4.18%

CCn1cc(C(=O)NC2CCCCC2)c(=O)c2cc(S(=O)(=O)N(C)C)ccc21
inactive: growth inhibition [1] -0.125% | growth inhibition [2] 2.4% | viability increase [3] -1.45% | viability [4] 102% | viability [5] 94.7% | RAM network inhibition [6] -1.57%

CCCCCCSc1cc(C)nc2ncnn12
inactive: growth inhibition [1] -19% | growth inhibition [2] 2.92% | viability increase [3] -0.06% | viability [4] 93.6% | viability [5] 83.2% | RAM network inhibition [6] 0.21%
